Experimental data: PMC12316622 (EJNMMI Research, 2025)
Where a name gives a salt, the structure may show the parent alone.

What was measured:
[1] = system: GRPR mRNA in PC-3 xenografts; test: Ex-vivo GRPR mRNA expression in PC-3 xenografts; parameters: species or system NMRI-Foxn1 nu/nu mice; conditions: PC-3 xenografts after third cycle of DTX 5 mg/kg; RT-qPCR
Summary of the method: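 PC-3 xenografts came from male nude mice given taxane 5 mg/kg or placebo (polysorbate-80 1:1 in 5% glucose) weekly for 3 weeks, N = 4. After the final SPECT/CT scan, each tumor was halved. One half was processed for GRPR mRNA by RT-qPCR and compared with placebo.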

T47D cells [2] = test: IC50 determination, SRB cell density assay, T47D; assay type: cell-based; conditions: Homo sapiens
Summary of the method: (§1)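 Cells were seeded in 96-well plates (PC-3 at 3 × 10³, T47D at 5 × 10³) and left overnight. They were exposed 72 h at 37 °C to increasing test compound concentrations with DMSO vehicle, washed, then regrown 48 h in fresh medium. Readout was by SRB: TCA fixation overnight, 0.5% SRB for 20 min, acetic acid washes, dye dissolved in 10 mM Tris, OD at 560 nm. Density was taken relative to untreated cells (100%). Runs were in triplicate, and IC50 came from a four-parameter nonlinear fit.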

PC-3 cells = test: IC50 determination, SRB cell density assay, PC-3; assay type: cell-based; conditions: Homo sapiens
Summary of the method: as §1

[3] = system: GRPR mRNA in T47D xenografts; test: Ex-vivo GRPR mRNA expression in T47D xenografts; parameters: species or system NMRI-Foxn1 nu/nu mice; conditions: T47D tumors from DXR-treated animals (5 mg/kg, 2 cycles); RT-qPCR
Summary of the method: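 T47D xenografts came from estradiol-supplemented female nude mice given anthracycline 5 mg/kg or placebo weekly for 2 weeks. After the last SPECT/CT scan, each tumor was halved. One half was used for GRPR mRNA by RT-qPCR against placebo.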

T47D cells [4] = test: Sensitivity to GRPR-mediated radionuclide therapy, T47D; assay type: cell-based, human; conditions: 50 MBq, 1 h, SRB after 6 days
Summary of the method: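 T47D cells were pretreated 72 h with anthracycline or vehicle (0.4% DMSO), then regrown 24 h. Next, 3 × 10⁶ cells were seeded in T25 flasks and the following day exposed 1 h at 37 °C to 50 MBq/ml ¹⁷⁷Lu-labelled GRPR tracer, [¹⁷⁷Lu]Lu-DTPA (specificity control) or medium. Cells were scraped and re-seeded at 4 × 10³ per well, grown 6 days, then read by SRB. Density was taken versus medium-treated cells within each pretreatment group, from three independent experiments in triplicate.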

IC50 (T47D cells [2]) [nM]	IC50 (PC-3 cells) [nM]	Structure (SMILES)	GRPR mRNA levels in xenografts versus placebo [1]	GRPR mRNA expression in xenografts versus placebo [3]	Cell density relative to medium-treated cells (T47D cells [4]; DXR-pretreated T47D cells)	Cell density relative to medium-treated cells (T47D cells [4]; vehicle and DXR pretreated T47D cells)
0.94 ± 0.39	14.1 ± 3.72	CC(=O)O[C@@]12CO[C@@H]1C[C@H](O)[C@@]1(C)C(=O)[C@H](O)C3=C(C)[C@@H](OC(=O)[C@H](O)[C@@H](NC(=O)OC(C)(C)C)c4ccccc4)C[C@@](O)([C@@H](OC(=O)c4ccccc4)[C@H]21)C3(C)C [DTX, anhydrous docetaxel]	similar	–	–	–
22.3 ± 7.04	–	COc1cccc2c1C(=O)c1c(O)c3c(c(O)c1C2=O)C[C@@](O)(C(=O)CO)C[C@@H]3O[C@H]1C[C@H](N)[C@H](O)[C@H](C)O1 [DXR, doxorubicin hydrochloride]	–	increased GRPR mRNA expression	–	–
–	–	O=C([O-])CN(CCN(CC(=O)[O-])CC(=O)[O-])CCN(CC(=O)[O-])CC(=O)[O-].[177Lu+3] [[^177Lu]Lu-DTPA]	–	–	slightly higher compared to the other conditions	no effect was observed
